Publication PMC3426361 (Journal of biomolecular screening, 2010)

Biological target: TDP-43 (Homo sapiens, UniProt Q13148)
Test: Association and dissociation rates of bt-TAR-32 and bt-TG6 binding to TDP-43
Conditions: slope of kobs vs ligand concentration; arithmetic mean ± SEM, 3 determinations
Method in brief: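 GST-tagged TDP-43 (5 ng/mL, 40 pM) on anti-GST beads (10 μg/mL, preincubated) added at staggered times to biotinylated oligonucleotide (0.25–6.0 nM) prebound 30 min RT to streptavidin donor beads (10 μg/mL). Buffer: 25 mM Tris pH 7.4, 0.1% BSA, 0.1% Triton X-100. AlphaScreen signal read together at end, dark, RT. kobs from one-site exponential association fits per concentration.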

Sequence of TDP-43 (Q13148 whole entry): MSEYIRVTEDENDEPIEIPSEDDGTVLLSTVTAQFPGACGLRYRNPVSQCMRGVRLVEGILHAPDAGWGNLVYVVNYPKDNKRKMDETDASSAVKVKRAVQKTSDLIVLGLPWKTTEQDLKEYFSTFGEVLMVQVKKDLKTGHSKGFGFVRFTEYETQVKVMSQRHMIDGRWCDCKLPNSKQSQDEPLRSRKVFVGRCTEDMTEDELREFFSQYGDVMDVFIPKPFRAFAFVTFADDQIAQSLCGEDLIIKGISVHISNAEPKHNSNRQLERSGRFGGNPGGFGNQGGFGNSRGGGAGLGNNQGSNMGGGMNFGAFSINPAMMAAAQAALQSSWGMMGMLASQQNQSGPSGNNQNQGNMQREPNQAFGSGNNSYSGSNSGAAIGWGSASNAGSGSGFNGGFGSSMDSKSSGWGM

## 5′-CTGCTTTTTGCCTGTACTGGGTCTCTGTGGTT-3′ (DNA CTGCTTTTTGCCTGTACTGGGTCTCTGTGGTT; chemistry not given here) [TAR-32]
  kon: 2.4 ± 0.93 µmol⁻¹ min⁻¹
